Measurements: ChEMBL document CHEMBL1157306, “Capisterones A and B, which enhance fluconazole activity in Saccharomyces cerevisiae, from the marine green alga Penicillus capitatus” (J Nat Prod, 2006)
Calls of active or inactive are those of the source. The calls are words filed in the database; no cut-off is given here.

Experiments:
Saccharomyces cerevisiae [1] = experiment: Potentiation of fluconazole-induced antifungal activity against null pump Saccharomyces cerevisiae DSY 390 assessed as fractional inhibitory concentration at 12.8 uM; format: functional
In short: (§1)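 Fluconazole dose-response curves were run alone and with a fixed concentration of second agent (22.5, 6.0 or 12.8 μM). Strains were S. cerevisiae null pump DSY 390 and DSY 415 overexpressing C. albicans CDR1 or MDR1. Growth inhibition was the read-out, and the fractional inhibitory concentration was derived from it.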

Saccharomyces cerevisiae [2] = experiment: Potentiation of fluconazole-induced antifungal activity against Saccharomyces cerevisiae DSY 415 overexpressing Candida albicans MDR1 assessed as fractional inhibitory concentration at 12.8 uM; format: functional; in short: as §1
Saccharomyces cerevisiae [3] = experiment: Potentiation of fluconazole-induced antifungal activity against Saccharomyces cerevisiae DSY 415 overexpressing Candida albicans CDR1 assessed as fractional inhibitory concentration at 12.8 uM; format: functional; in short: as §1
BT-549 = experiment: Cytotoxicity against human BT549 cells; format: functional, cell-based
In short: (§2)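 Human cancer cell lines (KB, SK-MEL, BT-549, SK-OV-3) tested alongside non-cancerous Vero cells, with test agent concentrations up to 35 μM.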

Saccharomyces cerevisiae [4] = experiment: Antifungal activity against null pump Saccharomyces cerevisiae DSY 390 at 67.4 uM; format: functional, organism-based
Saccharomyces cerevisiae [5] = experiment: Potentiation of fluconazole-induced antifungal activity against Saccharomyces cerevisiae DSY 415 overexpressing Candida albicans MDR1 assessed as fractional inhibitory concentration at 22.5 uM; format: functional; in short: as §1
Pichia kudriavzevii = experiment: Antifungal activity against Candida krusei; format: functional, organism-based
Saccharomyces cerevisiae [6] = experiment: Antifungal activity against null pump Saccharomyces cerevisiae DSY 390; format: functional, organism-based
In short: (§3)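 Growth inhibition of S. cerevisiae strains with efflux pumps overexpressed (CDR1 or MDR1, DSY 415) or no pump (DSY 390) was measured across a dose range of test agent alone. IC50 was read from the dose-response curves.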

Saccharomyces cerevisiae [7] = experiment: Potentiation of fluconazole-induced antifungal activity against null pump Saccharomyces cerevisiae DSY 390 assessed as fractional inhibitory concentration at 22.5 uM; format: functional
In short: (§4)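 Pump-null S. cerevisiae DSY 390 was run in parallel with strains overexpressing C. albicans CDR1 or MDR1 efflux pumps. Growth-inhibition dose-response curves were recorded for fluconazole alone and for fluconazole with a fixed modulator concentration (22.5 or 6.0 μM). The interaction was expressed as a fractional inhibitory concentration (FIC) index.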

KB = experiment: Cytotoxicity against human KB cells; format: functional, cell-based; in short: as §2
Saccharomyces cerevisiae [8] = experiment: Antifungal activity against Saccharomyces cerevisiae DSY 415 overexpressing Candida albicans CDR1 at 67.4 uM; format: functional, organism-based
Saccharomyces cerevisiae [9] = experiment: Antifungal activity against Saccharomyces cerevisiae DSY 415 overexpressing Candida albicans MDR1 at 67.4 uM; format: functional, organism-based
Saccharomyces cerevisiae [10] = experiment: Antifungal activity against null pump Saccharomyces cerevisiae DSY 390 at 12.8 uM; format: functional, organism-based
Nakaseomyces glabratus = experiment: Antifungal activity against Candida glabrata; format: functional, organism-based
Cryptococcus neoformans = experiment: Antifungal activity against Cryptococcus neoformans; format: functional, organism-based
Saccharomyces cerevisiae [11] = experiment: Antifungal activity against Saccharomyces cerevisiae DSY 415 overexpressing Candida albicans CDR1; format: functional, organism-based; in short: as §3
Saccharomyces cerevisiae [12] = experiment: Antifungal activity against Saccharomyces cerevisiae DSY 415 overexpressing Candida albicans MDR1 at 12.8 uM; format: functional, organism-based
Saccharomyces cerevisiae [13] = experiment: Antifungal activity against Saccharomyces cerevisiae DSY 415 overexpressing Candida albicans CDR1 at 12.8 uM; format: functional, organism-based
Candida albicans = experiment: Antifungal activity against Candida albicans; format: functional, organism-based
Vero = experiment: Cytotoxicity against african green monkey Vero cells up to 35 uM; format: cell-based; conditions: chlorocebus sabaeus
Saccharomyces cerevisiae [14] = experiment: Potentiation of fluconazole-induced antifungal activity against Saccharomyces cerevisiae DSY 415 overexpressing Candida albicans CDR1 assessed as fractional inhibitory concentration at 22.5 uM; format: functional; in short: as §1
SK-OV-3 = experiment: Cytotoxicity against human SKOV3 cells; format: functional, cell-based; in short: as §2
SK-MEL = experiment: Cytotoxicity against human SK-MEL cells; format: functional, cell-based; in short: as §2
Saccharomyces cerevisiae [15] = experiment: Antifungal activity against Saccharomyces cerevisiae DSY 415 overexpressing Candida albicans MDR1; format: functional, organism-based; in short: as §3
Aspergillus fumigatus = experiment: Antifungal activity against Aspergillus fumigatus; format: functional, organism-based
Saccharomyces cerevisiae [16] = experiment: Potentiation of fluconazole-induced antifungal activity against Saccharomyces cerevisiae DSY 415 overexpressing Candida albicans CDR1 assessed as fractional inhibitory concentration at 6.03 uM; format: functional; in short: as §1
Saccharomyces cerevisiae [17] = experiment: Potentiation of fluconazole-induced antifungal activity against null pump Saccharomyces cerevisiae DSY 390 assessed as fractional inhibitory concentration at 6.03 uM; format: functional; in short: as §4
Saccharomyces cerevisiae [18] = experiment: Potentiation of fluconazole-induced antifungal activity against Saccharomyces cerevisiae DSY 415 overexpressing Candida albicans MDR1 assessed as fractional inhibitory concentration at 6.03 uM; format: functional; in short: as §1

SMILES | Activity (BT-549) | Activity (Pichia kudriavzevii) | IC50 (Saccharomyces cerevisiae [6]) [µM] | Activity (KB) | Activity (Nakaseomyces glabratus) | Activity (Cryptococcus neoformans) | IC50 (Saccharomyces cerevisiae [11]) [µM] | Activity (Candida albicans) | Activity (Vero) | Activity (SK-OV-3) | Activity (SK-MEL) | IC50 (Saccharomyces cerevisiae [15]) [µM] | Activity (Aspergillus fumigatus) | further results
CC(C)[C@@H]1OC(=O)[C@@H](Cc2ccccc2)N(C)C(=O)[C@H](C(C)C)OC(=O)[C@@H](Cc2ccccc2)N(C)C(=O)[C@H](C(C)C)OC(=O)[C@@H](Cc2ccccc2)N(C)C1=O [BEAUVERICIN] | – | – | – | – | – | – | – | – | – | – | – | – | – | FIC50 (Saccharomyces cerevisiae [1]): 2.67; FIC50 (Saccharomyces cerevisiae [2]): 2; FIC50 (Saccharomyces cerevisiae [3]): 0.05
CC(=O)OC[C@@]1(COS(=O)(=O)O)C(=O)CC[C@]23C[C@]24CC[C@]2(C)[C@@H]([C@H](C)CC(=O)CC(C)C)CC[C@@]2(C)[C@@H]4CC[C@@H]13 [CAPISTERONE A] | inactive | inactive | > 67 | inactive | inactive | inactive | > 67 | inactive | Not Active | inactive | inactive | > 67 | inactive | Activity (Saccharomyces cerevisiae [4]): inactive; FIC50 (Saccharomyces cerevisiae [5]): 0.08; FIC50 (Saccharomyces cerevisiae [7]): 0.55; Activity (Saccharomyces cerevisiae [8]): inactive; Activity (Saccharomyces cerevisiae [9]): inactive; Activity (Saccharomyces cerevisiae [10]): inactive; Activity (Saccharomyces cerevisiae [12]): inactive; Activity (Saccharomyces cerevisiae [13]): inactive; FIC50 (Saccharomyces cerevisiae [14]): 0.33
CC(C)CC(=O)C[C@@H](C)[C@H]1CC[C@@]2(C)[C@@H]3CC[C@H]4[C@](CO)(COS(=O)(=O)O)C(=O)CC[C@@]45C[C@@]35CC[C@]12C [CAPISTERONE B] | inactive | inactive | 7 | inactive | inactive | inactive | 7 | inactive | Not Active | inactive | inactive | 7 | inactive | FIC50 (Saccharomyces cerevisiae [16]): 0.33; FIC50 (Saccharomyces cerevisiae [17]): 0.5; FIC50 (Saccharomyces cerevisiae [18]): 0.15
